In ChEMBL document CHEMBL1681732, “Synthesis and SAR of sulfoxide substituted carboxyquinolines as NK3 receptor antagonists” (Bioorg Med Chem Lett, 2011):
Values after ≈ are worked out from the molar mass of the structure shown.

Legend:
[1] = Intrinsic clearance in human liver microsomes assessed per mg of protein; type: ADME, Microsome
MDR1 [2] = assay: (§1) Apparent permeability across MDCK cells expressing human MDR1; type: ADME, cell-based, Canis lupus familiaris; conditions: dog, MDCK-MDR1
Outline: (§2)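 Permeability measured in MDCK cells expressing human MDR1. Papp is expressed in 10^-6 cm/s and reported together with the efflux ratio.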

[3] = Lipophilicity, log D of the compound; type: physicochemical; conditions: octanol/water
[4] = Ratio of drug level in brain to plasma in rat at 3 umol/kg, iv after 1 hr; type: ADME, organism-based; conditions: brain and plasma, read-out: BPR
Outline: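 Rat dosed iv at 3 µmol/kg. Total brain and plasma levels taken 1 h post dose, and their ratio reported.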

MDR1 [5] = assay: (§3) Efflux ratio of permeability in MDCK cells expressing human MDR1; type: ADME, cell-based, Canis lupus familiaris; conditions: dog, MDCK-MDR1; outline: as §2
[6] = Oral bioavailability in rat; type: ADME, organism-based; conditions: in vivo
Neuromedin-K receptor = target: T1, Neuromedin-K receptor (Homo sapiens, UniProt P29371); assay: Antagonist activity at human NK3 receptor expressed in CHO cells assessed as inhibition of senktide-induced calcium flux by FLIPR assay; type: functional, cell-based
T1 sequence (P29371 whole entry): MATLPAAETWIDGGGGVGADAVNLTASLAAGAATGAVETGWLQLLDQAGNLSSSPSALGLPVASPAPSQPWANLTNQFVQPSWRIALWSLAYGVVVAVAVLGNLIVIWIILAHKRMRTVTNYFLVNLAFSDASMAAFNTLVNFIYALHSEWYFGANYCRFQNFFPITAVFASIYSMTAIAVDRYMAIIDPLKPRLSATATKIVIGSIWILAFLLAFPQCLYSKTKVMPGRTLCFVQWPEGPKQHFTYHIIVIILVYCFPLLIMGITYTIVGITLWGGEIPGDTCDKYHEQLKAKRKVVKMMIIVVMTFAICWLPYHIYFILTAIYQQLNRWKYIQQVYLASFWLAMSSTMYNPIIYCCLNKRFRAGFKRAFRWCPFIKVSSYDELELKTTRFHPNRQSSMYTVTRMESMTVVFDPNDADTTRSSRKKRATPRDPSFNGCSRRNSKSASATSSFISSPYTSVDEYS
Outline: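 FLIPR functional assay in CHO cells stably expressing human recombinant NK3 receptor. EC50 given as mean ± SEM (n ≥ 2), or as a single value where n = 1. Tested as 1:1 diastereomer mixtures unless marked as a single isomer.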

[7] = Selectivity ratio of EC50 for human NK3 receptor to EC50 for NK1 receptor
[8] = target: Voltage-gated inwardly rectifying potassium channel KCNH2 (Homo sapiens, UniProt Q12809); assay: Inhibition of human ERG
Sequence of Voltage-gated inwardly rectifying potassium channel KCNH2 (Q12809 whole entry): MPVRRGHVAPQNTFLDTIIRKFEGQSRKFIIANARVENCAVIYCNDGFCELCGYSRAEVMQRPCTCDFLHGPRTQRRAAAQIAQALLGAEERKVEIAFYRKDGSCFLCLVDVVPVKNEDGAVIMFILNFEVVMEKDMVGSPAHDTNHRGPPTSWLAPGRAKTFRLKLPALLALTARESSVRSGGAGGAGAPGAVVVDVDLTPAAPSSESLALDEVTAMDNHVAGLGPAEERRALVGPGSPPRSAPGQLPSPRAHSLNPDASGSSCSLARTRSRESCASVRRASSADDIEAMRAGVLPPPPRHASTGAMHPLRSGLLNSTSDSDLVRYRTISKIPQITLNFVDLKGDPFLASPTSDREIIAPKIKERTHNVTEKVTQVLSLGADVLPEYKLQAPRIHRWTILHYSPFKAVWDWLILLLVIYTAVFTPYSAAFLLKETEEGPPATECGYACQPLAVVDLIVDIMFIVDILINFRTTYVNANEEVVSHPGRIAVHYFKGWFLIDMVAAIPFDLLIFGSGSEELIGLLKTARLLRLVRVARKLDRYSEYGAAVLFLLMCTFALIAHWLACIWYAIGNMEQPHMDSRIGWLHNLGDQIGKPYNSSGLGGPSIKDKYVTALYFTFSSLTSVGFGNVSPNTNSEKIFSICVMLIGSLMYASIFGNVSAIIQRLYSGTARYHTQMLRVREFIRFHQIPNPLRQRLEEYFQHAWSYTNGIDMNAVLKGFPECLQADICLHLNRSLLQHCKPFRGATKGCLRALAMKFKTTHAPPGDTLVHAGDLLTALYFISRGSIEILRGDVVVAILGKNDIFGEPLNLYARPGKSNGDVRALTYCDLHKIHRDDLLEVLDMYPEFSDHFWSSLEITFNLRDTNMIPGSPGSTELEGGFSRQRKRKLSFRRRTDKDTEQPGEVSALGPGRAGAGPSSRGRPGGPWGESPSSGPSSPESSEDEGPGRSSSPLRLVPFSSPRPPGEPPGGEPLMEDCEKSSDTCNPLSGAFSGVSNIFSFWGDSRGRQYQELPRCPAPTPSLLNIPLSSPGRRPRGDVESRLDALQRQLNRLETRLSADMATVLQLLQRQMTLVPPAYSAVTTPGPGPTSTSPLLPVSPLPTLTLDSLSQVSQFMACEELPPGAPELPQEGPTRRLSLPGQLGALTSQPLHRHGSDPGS

[9] = Equilibrium solubility of the compound; type: physicochemical
Gerbillinae = assay: Reversal of senktide-induced locomotor activity in ip dosed gerbil; type: functional
[10] = Selectivity ratio of EC50 for human NK3 receptor to EC50 for NK2 receptor
[11] = Clearance in rat plasma; type: ADME, organism-based
[12] = Half life in rat; type: ADME, organism-based; conditions: in vivo
[13] = Half life in dog; type: ADME, organism-based, Canis lupus familiaris; conditions: in vivo
[14] = Plasma clearance in dog; type: ADME, organism-based, Canis lupus familiaris
[15] = Oral bioavailability in dog; type: ADME, organism-based, Canis lupus familiaris; conditions: in vivo
MDCK [16] = assay: as §1; type: ADME, cell-based, Canis lupus familiaris; conditions: dog, mdck; outline: as §2
MDCK [17] = assay: as §3; type: ADME, cell-based, Canis lupus familiaris; conditions: dog, mdck; outline: as §2

Row | EC50 (Neuromedin-K receptor) | solubility thermodynamic [9] | Structure (SMILES) | other results
1 | 0.0037 µM | 270 µM (≈ 116 µg/mL) | CC[C@H](NC(=O)c1c([S@+](C)[O-])c(-c2ccccc2)nc2ccccc12)c1ccccc1 | microsomal CLint [1]: 23 µL/min/mg; Papp (MDR1 [2]): 28 ×10⁻⁶ cm/s; logD [3]: 3; Kp at 1 h [4]: 0.4; efflux ratio (MDR1 [5]): 1.3; bioavailability [6]: 60%; Ratio EC50 [7]: > 2700; INH [8]: > 33 µM; Activity (Gerbillinae): Dose-dependent effect; ED50 (Gerbillinae): 0.75 µmol/kg; Ratio EC50 [10]: 1860; clearance [11]: 60 mL/min/kg; half-life [12]: 3 h
2 | 0.0018 µM | 8 µM (≈ 3.54 µg/mL) | CC[C@H](NC(=O)c1c(C[S@@+](C)[O-])c(-c2ccccc2)nc2ccccc12)c1ccccc1 | microsomal CLint [1]: 5.2 µL/min/mg; Papp (MDR1 [2]): 10 ×10⁻⁶ cm/s; logD [3]: 3.5; efflux ratio (MDR1 [5]): 2.6; INH [8]: > 33 µM; ED50 (Gerbillinae): 22 µmol/kg
3 | 0.0053 µM | 53 µM (≈ 23.5 µg/mL) | CC[C@H](NC(=O)c1c(C[S@+](C)[O-])c(-c2ccccc2)nc2ccccc12)c1ccccc1 | microsomal CLint [1]: 8.4 µL/min/mg; Papp (MDR1 [2]): 9.9 ×10⁻⁶ cm/s; half-life [13]: 6.7 h; logD [3]: 3.5; clearance [14]: 2.3 mL/min/kg; efflux ratio (MDR1 [5]): 3.7; Ratio EC50 [7]: > 660; INH [8]: > 33 µM; ED50 (Gerbillinae): 2 µmol/kg; Ratio EC50 [10]: 170; bioavailability [15]: 89%
4 | 0.036 µM | < 1 µM | CC[C@H](NC(=O)c1c(SC)c(-c2ccccc2)nc2ccccc12)c1ccccc1 (mixture of isomers) | –
5 | 0.0049 µM | – | CC[C@H](NC(=O)c1c([S+](C)[O-])c(-c2ccccc2)nc2ccccc12)c1ccccc1 (mixture of isomers) | Papp (MDR1 [2]): 9.4 ×10⁻⁶ cm/s; efflux ratio (MDR1 [5]): 2.7; solubility [9]: 230 µM
6 | 0.014 µM | 36 µM | CC[C@H](NC(=O)c1c(S(C)(=O)=O)c(-c2ccccc2)nc2ccccc12)c1ccccc1 (mixture of isomers) | Papp (MDR1 [2]): 11 ×10⁻⁶ cm/s; efflux ratio (MDR1 [5]): 2.6
7 | 0.035 µM | 2 µM | CC[C@H](NC(=O)c1c(CSC)c(-c2ccccc2)nc2ccccc12)c1ccccc1 (mixture of isomers) | Papp (MDR1 [2]): 5.9 ×10⁻⁶ cm/s; efflux ratio (MDR1 [5]): 1.1
8 | 0.0025 µM | 4 µM | CC[C@H](NC(=O)c1c(CS(C)(=O)=O)c(-c2ccccc2)nc2ccccc12)c1ccccc1 (mixture of isomers) | Papp (MDR1 [2]): 11 ×10⁻⁶ cm/s; efflux ratio (MDR1 [5]): 3.1
9 | 0.0033 µM | 360 µM | CC[C@H](NC(=O)c1c(CC[S+](C)[O-])c(-c2ccccc2)nc2ccccc12)c1ccccc1 (mixture of isomers) | Papp (MDR1 [2]): 1 ×10⁻⁶ cm/s; efflux ratio (MDR1 [5]): 21
10 | 0.081 µM | 53 µM | CC[C@H](NC(=O)c1c([S+](C)[O-])c(-c2ccccc2F)nc2ccccc12)c1ccccc1 (mixture of isomers) | –
11 | 0.018 µM | 100 µM | CC[C@H](NC(=O)c1c([S+](C)[O-])c(-c2cccc(F)c2)nc2ccccc12)c1ccccc1 (mixture of isomers) | –
12 | 0.048 µM | 88 µM | CC[C@H](NC(=O)c1c([S+](C)[O-])c(-c2ccc(F)cc2)nc2ccccc12)c1ccccc1 (mixture of isomers) | –
13 | 0.0017 µM | 47 µM | CC[C@H](NC(=O)c1c([S+](C)[O-])c(-c2cccs2)nc2ccccc12)c1ccccc1 (mixture of isomers) | microsomal CLint [1]: 220 µL/min/mg
14 | 0.0018 µM | – | CC[C@H](NC(=O)c1c([S+](C)[O-])c(-c2ccsc2)nc2ccccc12)c1ccccc1 (mixture of isomers) | microsomal CLint [1]: 190 µL/min/mg
15 | 1.12 µM | 360 µM | CC[C@H](NC(=O)c1c([S+](C)[O-])c(-c2ccccn2)nc2ccccc12)c1ccccc1 (mixture of isomers) | –
16 | 0.11 µM | 41 µM | CC[C@H](NC(=O)c1c([S+](C)[O-])c(-c2cscn2)nc2ccccc12)c1ccccc1 (mixture of isomers) | –
17 | 0.22 µM | 390 µM | CC[C@H](NC(=O)c1c([S+](C)[O-])c(-c2cncs2)nc2ccccc12)c1ccccc1 (mixture of isomers) | –
18 | 2.5 µM | 420 µM | CC[C@H](NC(=O)c1c([S+](C)[O-])c(-c2cc[nH]n2)nc2ccccc12)c1ccccc1 (mixture of isomers) | –
19 | 0.0069 µM | 170 µM | CC[C@H](NC(=O)c1c([S+]([O-])CC)c(-c2ccccc2)nc2ccccc12)c1ccccc1 (mixture of isomers) | –
20 | 0.016 µM | 83 µM | CC[C@H](NC(=O)c1c([S+]([O-])C(C)C)c(-c2ccccc2)nc2ccccc12)c1ccccc1 (mixture of isomers) | –

Row | EC50 (Neuromedin-K receptor) | solubility thermodynamic [9] | Structure (SMILES) | other results
21 | 0.012 µM | 52 µM | CC[C@H](NC(=O)c1c([S+]([O-])CC(=O)N(C)C)c(-c2ccccc2)nc2ccccc12)c1ccccc1 (mixture of isomers) | –
22 | 0.0082 µM | 160 µM | CC[C@H](NC(=O)c1c([S+](C)[O-])c(-c2ccccc2)nc2c(F)cccc12)c1ccccc1 (mixture of isomers) | –
23 | 1.9 µM | 16 µM | CC[C@H](NC(=O)c1c([S+](C)[O-])c(-c2ccccc2)nc2c(C)cccc12)c1ccccc1 (mixture of isomers) | –
24 | 0.013 µM | 58 µM | CC[C@H](NC(=O)c1c([S+](C)[O-])c(-c2ccccc2)nc2cc(F)ccc12)c1ccccc1 (mixture of isomers) | –
25 | 0.0077 µM | 34 µM | CC[C@H](NC(=O)c1c([S+](C)[O-])c(-c2ccccc2)nc2cc(Cl)ccc12)c1ccccc1 (mixture of isomers) | –
26 | 0.038 µM | 69 µM | CCOc1ccc2c(C(=O)N[C@@H](CC)c3ccccc3)c([S+](C)[O-])c(-c3ccccc3)nc2c1 (mixture of isomers) | –
27 | 0.212 µM | 44 µM | CC[C@H](NC(=O)c1c([S+](C)[O-])c(-c2ccccc2)nc2cc(N(C)C)ccc12)c1ccccc1 (mixture of isomers) | –
28 | 0.0051 µM | 15 µM | CC[C@H](NC(=O)c1c([S+](C)[O-])c(-c2ccccc2)nc2cc(Br)ccc12)c1ccccc1 (mixture of isomers) | –
29 | 0.0036 µM | 160 µM | CC[C@H](NC(=O)c1c([S+](C)[O-])c(-c2ccccc2)nc2cc(C)ccc12)c1ccccc1 (mixture of isomers) | –
30 | 0.088 µM | 460 µM | CC[C@H](NC(=O)c1c([S+](C)[O-])c(-c2ccccc2)nc2cc(CN(C)C)ccc12)c1ccccc1 (mixture of isomers) | –
31 | 0.015 µM | 180 µM | C[S+]([O-])c1c(-c2ccccc2)nc2ccccc2c1C(=O)N[C@H](c1ccccc1)C1CC1 (mixture of isomers) | –
32 | > 10 µM | – | C[S+]([O-])c1c(-c2ccccc2)nc2ccccc2c1C(=O)N[C@H](c1ccncc1)C1CC1 (mixture of isomers) | solubility [9]: 99 µM
33 | 0.074 µM | 350 µM | CC[C@H](NC(=O)c1c([S+](C)[O-])c(-c2ccccc2)nc2ccccc12)c1cccnc1 (mixture of isomers) | –
34 | 0.077 µM | 420 µM | CC[C@H](NC(=O)c1c([S+](C)[O-])c(-c2ccccc2)nc2ccccc12)c1ccccn1 (mixture of isomers; 35a) | –
35 | > 5.2 µM | – | CC[C@H](NC(=O)c1c([S+](C)[O-])c(-c2ccccc2)nc2ccccc12)c1ccccn1 (mixture of isomers; 35b) | solubility [9]: 460 µM
36 | 0.016 µM | 1.3 µM (≈ 0.555 µg/mL) | C[S+]([O-])c1c(-c2ccccc2)nc2ccccc2c1C(=O)NC1(c2ccccc2)CC1 (racemic) | –
37 | 0.038 µM | 4.5 µM (≈ 1.98 µg/mL) | C[S+]([O-])c1c(-c2ccccc2)nc2ccccc2c1C(=O)NC1(c2ccccc2)CCC1 (racemic) | –
38 | 0.69 µM | 470 µM (≈ 202 µg/mL) | CC[C@H](NC(=O)c1c([S+](C)[O-])c(-c2cccnc2)nc2ccccc12)c1ccccc1 (single isomer, unassigned) | –
39 | 0.24 µM | – | CC[C@H](NC(=O)c1c([S+](C)[O-])c(-c2ccccc2)nc2ccccc12)c1ccccc1 (stereo in doubt; 2b) | Papp (MDCK [16]): 17 ×10⁻⁶ cm/s; Ratio (MDCK [17]): 2; solubility [9]: 44 µM (≈ 18.9 µg/mL)
40 | > 9.3 µM | – | C[S+]([O-])c1c(-c2ccccc2)nc2ccccc2c1C(=O)N[C@H](c1ccncc1)C1CC1 (stereo in doubt; 33b) | solubility [9]: 370 µM (≈ 163 µg/mL)
